Data on 1 molecule can be found in ChEMBL document CHEMBL1141657, “Synthesis, structure elucidation and identification of antitumoural properties of novel fused 1,2,4-triazine aryl derivatives” (Eur J Med Chem, 2008).

A short description of data set [1]: Growth inhibition of human LS180 cells assessed as BrdU incorporation at 165.4 uM after 72 hrs by spectrophotometry. The data set is classed as functional. To be noted: LS180, 72 h, read-out: GI. Put shortly:
(§1)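 Cells were seeded at 10⁴ cells/mL and preincubated. Compounds were dissolved in DMSO and added at two fixed concentrations, then incubated for 72 h. End-point was BrdU labelling with ELISA detection, read spectrophotometrically. Result is % growth inhibition versus untreated controls. Triplicates.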
Background: Dividing cells build labelled thymidine or BrdU into new DNA.

The test system of data set [2] is SiHa. The data set is described as follows: Growth inhibition of human SiHa cells assessed as BrdU incorporation at 165.4 uM after 72 hrs by spectrophotometry. The data set is classed as functional. To be noted: read-out: GI. Put shortly:
as §1

Data set [3] relates to Jurkat. The data set is described as follows: Cytotoxicity against human Jurkat cells assessed as cell viability at 1 uM after 24 hrs by MTT assay relative to control. The data set is classed as functional. To be noted: read-out: Activity. Put shortly: (§2)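 Jurkat T-cell leukaemia line grown in RPMI 1640 with 10% FBS, 2 mM L-glutamine and gentamycin at 37 °C, 5% CO2, kept in log phase. Compounds were dissolved in DMSO and applied for 24 h. Cells were washed in HEPES-buffered medium (pH 7.4) and given MTT at 0.5 mg/mL for 45 min at 37 °C. Formazan was dissolved in DMSO and read at 570 nm. Viability is % of control, from three independent measurements.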
A general note: Tetrazolium assays rely on reduction of a dye to a coloured formazan, in cell work by metabolically active cells.

Data set [4] in a line: Growth inhibition of african green monkey Vero cells assessed as BrdU incorporation at 165.4 uM after 72 hrs by spectrophotometry. The data set is classed as cell-based. The note with it: chlorocebus sabaeus, read-out: GI. An outline of the steps: as §1
A short description of data set [5]: Cytotoxicity against HSF cells assessed as cell viability at 1 uM after 24 hrs by MTT assay relative to control. To be noted: human, read-out: Activity. The data set is classed as cell-based. An outline of the steps:
(§3)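 Normal human skin fibroblasts (HSF, primary line) were exposed to DMSO-dissolved compound for 24 h. Viability was read by MTT tetrazolium reduction and expressed against untreated control set at 100%.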

Data set [6] is described as follows: Growth inhibition of HSF cells assessed as BrdU incorporation at 165.4 uM after 72 hrs by spectrophotometry. The data set is classed as cell-based. The note with it: human, read-out: GI. Put shortly: as §1
In data set [7] the test system is SiHa. Put plainly: Growth inhibition of human SiHa cells assessed as BrdU incorporation at 33.1 uM after 72 hrs by spectrophotometry. The data set is classed as functional. To be noted: read-out: GI. Put shortly: as §1
Data set [8] has as its system Jurkat. Put plainly: Cytotoxicity against human Jurkat cells assessed as cell viability at 100 uM after 24 hrs by MTT assay relative to control. The note with it: read-out: Activity. The data set is classed as functional. Put shortly: as §2
A short description of data set [9]: Cytotoxicity against HSF cells assessed as cell viability at 50 uM after 24 hrs by MTT assay relative to control. The data set is classed as cell-based. The note with it: human, read-out: Activity. An outline of the steps:
as §3

Data set [10] has as its system T47D. Put plainly: Growth inhibition of human T47D cells assessed as BrdU incorporation at 33.1 uM after 72 hrs by spectrophotometry. The data set is classed as functional. The note with it: read-out: GI. An outline of the steps: (§4)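 Each cell line was seeded at 10⁴ cells per mL and preincubated. Test agents were dissolved in DMSO, added at two examined concentrations (10 and 50 per mL by mass), and incubated for 72 h. The end-point was BrdU labeling and detection kit III read on an ELISA reader. Percent growth inhibition was calculated against untreated controls, in triplicate.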

In another data set the test system is Vero. Put plainly: Growth inhibition of african green monkey Vero cells assessed as BrdU incorporation at 33.1 uM after 72 hrs by spectrophotometry. The note with it: chlorocebus sabaeus. The data set is classed as cell-based. An outline of the steps: as §1
The test system of data set [11] is T47D. Put plainly: Growth inhibition of human T47D cells assessed as BrdU incorporation at 165.4 uM after 72 hrs by spectrophotometry. The data set is classed as functional. The note with it: read-out: GI. An outline of the steps:
as §4

The test system of data set [12] is Jurkat. Put plainly: Cytotoxicity against human Jurkat cells assessed as cell viability at 50 uM after 24 hrs by MTT assay relative to control. The data set is classed as functional. The note with it: read-out: Activity. An outline of the steps: as §2
Data set [13] is described as follows: Growth inhibition of human LS180 cells assessed as BrdU incorporation at 33.1 uM after 72 hrs by spectrophotometry. The data set is classed as functional. The note with it: LS180, 72 h, read-out: GI. An outline of the steps:
as §1

Data set [14] in a line: Growth inhibition of HSF cells assessed as BrdU incorporation at 33.1 uM after 72 hrs by spectrophotometry. The data set is classed as cell-based. To be noted: human, read-out: GI. Put shortly:
as §1

A short description of data set [15]: Cytotoxicity against HSF cells assessed as cell viability at 100 uM after 24 hrs by MTT assay relative to control. The data set is classed as cell-based. To be noted: human, read-out: Activity. An outline of the steps: as §3

With `COc1ccc(N2CCn3c2nnc(C(=O)NN)c3=O)cc1`, the inhibition of growth at 165.4 µM was 1% in data set [1], 18% in the data set on SiHa [2] and 0% in the data set with T47D [11]. Besides, the viability at 1 µM in the data set with Jurkat [3] is 97%. The inhibition at 72 h, 165.4 µM in [4] and in data set [6] was 0% each time. For the same molecule, the viability at 24 h, 1 µM in [5] is 98%. The inhibition of growth at 33.1 µM with SiHa [7] was 19%; with T47D [10], 1%; in data set [13], 1%. Moreover, the viability at 100 µM in the data set on Jurkat [8] amounted to 100%. Further, the viability at 24 h, 50 µM in [9] was 102%. Further, the “growth inhibition (GI)” value with Vero is 0%. Besides, in the data set with Jurkat [12], the viability at 50 µM came out at 97%. Also, the inhibition at 72 h, 33.1 µM in data set [14] turned out to be 0%. Further, in data set [15], the viability at 24 h, 100 µM is 100%.
